Screening data: PubChem, The Scripps Research Institute Molecular Screening Center
HTRA1 inhibitor = HTRA1 (human) protease inhibition. AID 504803. Q92743. recombinant HTRA1, FP-rhodamine activity-based probe, fluorescence polarization. inhibition, % at 5.96 µM. 0.5% of 340,000 active; in the data active = inhibition above about 36%;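 also: 0% = enzyme with DMSO and 100% = wells lacking enzyme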
SIAE inh = blocks human sialic acid acetylesterase | Q9HAT2 | SIAE FP-Rh probe binding, fluorescence polarization | inhibition, % at 9.66 µM | 0.69% of 370,000 active | AID 1053197;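 active = inhibition above a cutoff: mean of compounds within the control limits plus 3 SD of those, cut at about 17% in these data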;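 also: 0% = plate median of compound wells and 100% = probe without SIAE protein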
ABHD4 inh = inhibitors of mouse ABHD4; Q8VD66; purified mABHD4, FP-Rh probe fluorescence polarization; inhibition, % at 8.92 µM; 0.54% of 370,000 active;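 active = inhibition exceeding the mean over every tested compound plus 3 SD, cut at about 30% in these data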;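 also: 0% = plate median of compound wells and 100% = S159A mutant with DMSO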
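Test system: mouse ABHD4 enzyme, wild type. Reagent: FP-Rh fluorescent activity-based probe, added after compound pre-incubation. Timing: pre-incubation 45 min, probe exposure 60 min, at 25 °C. Technique: FP readout, ex 525 nm / em 598 nm. Benchmarks: high control S159A mutant with DMSO, low control median of compound wells.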
TCR-CD3 inh = human TCR-CD3 binding inhibition. TAMRA-labeled TCR probe fluorescence, biochemical. inhibition, % at 9.4 µM. 0.37% of 360,000 active; in the data active = inhibition above about 19%;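 also: recombinant mutant TCR 2C K166C tagged with TAMRA read by polarization; 0% = receptor in buffer alone and 100% = receptor with positive control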
PAD4 FP inh = inhibitors of human PAD4 | Q9UM07 | recombinant PAD4, RCA probe fluorescence polarization | inhibition, % at 6.36 µM | 0.41% of 330,000 active | AID 485272;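 active = percent inhibition above a cutoff equal to the mean of all tested compounds plus 3 SD, cut at about 15% in these data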;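 also: 0% = PAD4 with RCA probe and DMSO and 100% = probe without PAD4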
Target sequence (Q9UM07 whole entry, looked up): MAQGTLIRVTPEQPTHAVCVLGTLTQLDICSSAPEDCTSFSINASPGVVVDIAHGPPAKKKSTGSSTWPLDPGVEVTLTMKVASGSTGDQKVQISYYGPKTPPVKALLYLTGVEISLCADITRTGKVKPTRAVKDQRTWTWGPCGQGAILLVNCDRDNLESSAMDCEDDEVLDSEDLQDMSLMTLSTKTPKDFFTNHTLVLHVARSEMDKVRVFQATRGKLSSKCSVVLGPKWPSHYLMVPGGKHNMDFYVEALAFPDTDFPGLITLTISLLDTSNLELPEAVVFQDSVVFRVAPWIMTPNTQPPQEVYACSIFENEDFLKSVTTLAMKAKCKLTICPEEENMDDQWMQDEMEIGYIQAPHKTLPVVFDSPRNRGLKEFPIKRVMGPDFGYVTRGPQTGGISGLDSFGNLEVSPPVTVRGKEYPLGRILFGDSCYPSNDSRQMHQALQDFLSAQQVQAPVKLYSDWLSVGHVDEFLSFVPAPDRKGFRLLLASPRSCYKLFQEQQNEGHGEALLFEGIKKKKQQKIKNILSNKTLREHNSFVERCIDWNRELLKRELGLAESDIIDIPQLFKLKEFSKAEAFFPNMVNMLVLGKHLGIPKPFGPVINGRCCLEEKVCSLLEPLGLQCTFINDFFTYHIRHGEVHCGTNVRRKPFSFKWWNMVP
TDP2 inh = TDP2 (human) inhibition, absorbance primary screen; O95551; recombinant TDP2, T5PNP hydrolysis, p-nitrophenol absorbance 415 nm; inhibition, % at 12.8 µM; 0.34% of 370,000 active; AID 720702;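 active = inhibition above the mean of all tested compounds plus 3 SD, set per campaign, cut at about 25% in these data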;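 also: 0% = DMSO with enzyme and 100% = buffer with substrate but no TDP2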
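Test system: human TDP2 enzyme; Input: 120 nM TDP2 per well; Buffer or medium: Mg2+-containing Tris-HCl buffer, pH 7.5; Reagent: 5 mM T5PNP; Dosing: 12.8 µM single point, 1% DMSO; Incubation: reaction 2 h, 37 °C; Detection: p-Nitrophenol epi absorbance; Read-out: % inhibition relative to enzyme-containing and enzyme-free wells; Replicates: single well per compound.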
TDP2 confirm = human TDP2 inhibition, confirmation; shares compounds with TDP2 inh; 22% of 1,100 active; inhibition, % at 12.8 µM; recombinant human TDP2, absorbance read-out; in the data active = inhibition above about 25%;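 also: 0% = vehicle with enzyme and 100% = no enzyme buffer only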
Active calls of the source: *; / = no result given. An excerpt weighted towards active compounds, which were near 2% of everything screened.

SMILES	HTRA1 inhibitor	SIAE inh	ABHD4 inh	TCR-CD3 inh	PAD4 FP inh	TDP2 inh	TDP2 confirm
COc1cccc(C(=O)Oc2ccc(/C=N/Nc3ccc(C(=O)O)cc3)cc2OC)c1	5	9	13	2	-2	-34	/
O=C(CCC1CCCC1)NCCCNC(=O)CCC1CCCC1	3	4	2	7	-2	12	/
Cc1ccc(NC(=O)CCSc2nnc(C)o2)cc1	6	8	-1	0	0	28*	6
CC1(C)c2cc(O)ccc2OC1N1CCOCC1 (centres undefined)	3	7	-1	4	-4	25*	12
CC1(c2nnc(-c3ccc(Cl)cc3)o2)CC(c2ccc(Cl)cc2)=NO1 (centres undefined)	-5	2	3	8	-2	-3	/
COc1ccc2c(C)cc(=O)oc2c1C	2	-1	13	-11	-8	3	/
COc1ccc(CCNC(=O)Cn2c(=O)n(CCCC(=O)NCc3ccco3)c(=O)c3sccc32)cc1OC	7	-4	5	-5	-2	27*	3
Cc1ccc2nc(SCC(=O)Nc3ccc4c(c3)OCO4)nc(=O)n2c1	2	5	-1	2	-6	14	/
O=C1c2nccnc2C(=O)N1c1ccc(C(F)(F)F)cc1	0	-3	2	5	1	28*	1
N#CC1=C(N)Oc2c(ccc3cccnc23)C1c1cccnc1 (centres undefined)	14	5	-5	4	0	1	/
COc1cc(C(=S)N2CCCCC2)ccc1OCC(=O)Nc1ccc(F)cc1	0	-3	-2	9	-1	51*	-4
O=C(COC(=O)CCc1nc2ccccc2c(=O)[nH]1)Nc1c(Cl)cccc1C(F)(F)F	-6	-3	3	-3	2	57*	6
C(=N\Nc1nc2ccccc2[nH]1)/c1ccccc1	-3	13	11	0	-4	18	/
CCCCNc1nnc(Cc2ccc(Cl)cc2)c(=O)[nH]1	3	11	0	4	/	28*	0
CCc1ccc(NC(=S)Nc2cccc3cnccc23)cc1	-6	10	13	4	-8	38*	6
C=CCNc1nc(C(=O)OCC(=O)c2ccc(Cl)cc2)cs1	-25	0	6	2	-12	25*	-6
Nc1ccc2nn(-c3ccc(F)cc3)nc2c1	-3	-1	0	2	-4	34*	12
CC(=O)NC(Cc1ccc(F)cc1)C(=O)NC1CCN(C(=O)Nc2cccc(C)c2)CC1 (centres undefined)	3	4	4	0	-6	-3	/
NC(=O)C1CCN(C2=C(NS(=O)(=O)c3ccccc3)C(=O)c3ccccc3C2=O)CC1	5	7	1	5	-5	9	/
CC1=NN(CCC#N)C(=O)/C1=C/c1ccc(N(C)C)cc1	-2	-5	8	-3	-21	42*	-4
Cn1c(SCCc2ccccc2)nnc1-c1ccco1	/	-3	-10	/	/	-6	/
Cc1ccc(NC2=C/C(=N/S(=O)(=O)c3cccs3)c3ccccc3C2=O)cc1	14	11	16	10	11	36*	41*
Cc1ncc(CO)c(/C=N/NC(=O)c2cc(Br)ccc2O)c1O	34	3	10	19	-2	-1	/
O=C1CC(c2ccco2)CC(O)=C1C=Nc1cc(Cl)ccc1O (centres undefined)	21	7	25	9	2	-15	/
CCN(CC)S(=O)(=O)c1cccc(C(=O)OCC(=O)Nc2ccccc2OC(F)F)c1	-10	5	0	10	-3	64*	-7
SMILES	HTRA1 inhibitor	SIAE inh	ABHD4 inh	TCR-CD3 inh	PAD4 FP inh	TDP2 inh	TDP2 confirm
CCN(C(=O)COC(=O)c1[nH]c(=O)[nH]c(=O)c1N)c1ccccc1	5	0	5	5	-6	30*	0
CN1/C(=C\C(=O)Nc2ccc(F)cc2)C(C)(C)c2ccccc21	-16	-3	-1	-4	1	-8	/
CC(OC(=O)c1cccc(Cl)c1)C(=O)NC1CCCCC1C (centres undefined)	1	-2	-1	4	3	4	/
CC1CCCCN1CCCNC(=O)Cn1c(=O)c2cccn2c2ccccc21 (centres undefined)	8	-4	5	-6	-3	5	/
CSC1=NC(C)N2C(SC)=NC(C)N12 (centres undefined)	-5	-1	1	7	2	0	/
CNC(=O)C(=O)Nc1c(O)c2ccccc2[nH]c1=O	3	9	5	7	0	27*	-3
CCOC(=O)c1sc(=S)n(-c2ccc(OC)cc2)c1C	/	-10	4	-7	0	2	/
COC(=O)[C@]12C[C@H](CC(=O)NCCCN3CCCC3=O)C(=O)N(Cc3cccc4ccccc34)C1=C[C@H](C(C)C)O[C@@H]2C1CC1	/	-1	0	/	/	-3	/
CC1=C(C(=O)Nc2ccc(Cl)cc2)C2(CCCCC2)C(C(N)=O)C(=S)N1 (centres undefined)	/	-2	-7	0	-8	-3	/
CCS(=O)(=O)N1CCN(C(=O)c2cccc3ccccc23)CC1	2	9	0	-2	0	2	/
C/C(=N\NC(=O)CNC(=O)c1ccc(Br)cc1)c1ccco1	-1	8	1	-3	1	36*	-9
COc1cc(C(CC(=O)Nc2ncccc2C)N2Cc3ccccc3C2=O)cc(OC)c1OC (centres undefined)	13	4	1	2	-5	26*	-3
COCCOC(=O)C1=C(C)NC2(O)c3ccccc3C(=O)C12O (centres undefined)	6	3	-1	3	3	46*	8
O=C1C(=O)N(c2nccs2)C(c2ccccc2F)/C1=C(\O)c1ccc2c(c1)OCCO2 (centres undefined)	1	-8	10	10	-3	26*	-1
CCn1ccnc1CNC(=O)c1ccc(OC2CCN(C(=O)COC)CC2)cc1	4	8	-1	-1	3	27*	-5
CCOc1ccccc1N1CC(C(=O)NC2CCCCCC2)CC1=O (centres undefined)	5	1	-4	-5	3	-1	/
